Published values pooled from the literature.
Protocols differ between the studies behind these lines.
Effect on: enzyme activity
Action: inhibitor
EGFR L858R/T790M: Epidermal growth factor receptor (EGFR, Homo sapiens, UniProt P00533, L858R/T790M)
EGFR: Epidermal growth factor receptor (EGFR, Homo sapiens, UniProt P00533)
EGFR T790M: Epidermal growth factor receptor (EGFR, Homo sapiens, UniProt P00533, T790M)
EGFR L858R: Epidermal growth factor receptor (EGFR, Homo sapiens, UniProt P00533, L858R)

| SMILES | target | test | conditions | inhibition |
| --- | --- | --- | --- | --- |
| CCC(=O)Nc1cc(Nc2nc(N3CCc4sccc4C3)c3cccnc3n2)c(OC)cc1N1CCN(C(C)=O)CC1 | EGFR L858R/T790M | ELISA | 0.1 µM | 10% |
| CS(=O)(=O)Nc1cc(-c2ccc3ncnc(Nc4ccc(F)c(Cl)c4)c3c2)cnc1Cl | EGFR | FRET | 10 µM | 90 to 100% |
| COc1cc2ncnc(Nc3ccc(Oc4ccccc4)c(C)c3C)c2cc1OC | EGFR T790M |  | 1 µM | 22% |
| CS(=O)(=O)Nc1cccc(-c2csc(NC(=O)CSc3nc4nccnc4c(=O)n3CCc3ccccc3)n2)c1 | EGFR L858R |  | 10 µM | -1% |
| C=CC(=O)Nc1cc(Nc2nc(N3CCc4sccc4C3)c3cccnc3n2)c(OC)cc1N1CCSCC1 | EGFR L858R/T790M | ELISA | 0.1 µM | 23.9% |
| CN1CC(Oc2cnc(C#N)cc2-c2ccn3nc(NC(=O)C4CC4)cc3c2)C1 | EGFR |  | 1 µM | -1% |
| COc1cc(-c2cc(-c3ccc(N4CCNCC4)cc3)cnc2N)cc(OC)c1OC | EGFR T790M |  | 1 µM | 4% |
| C=CC(=O)Nc1cc(Nc2nccc(Nc3cc(Cl)c(F)cc3C(C)(C)O)n2)c(OC)cc1N1CC[C@@H](N(C)C)C1 | EGFR L858R/T790M |  | 1 µM | 99% |
| CCOc1cc(-c2nncn2C)ccc1Nc1ncc2cc(C)nc(NCC(C)(C)C)c2n1 | EGFR | FRET | 1 µM | < 15% |
| CN(C)C1CCN(CC#Cc2nn(C3CCCC3)c3nc(NCc4ccccc4)ncc23)C1 (stereo not drawn) | EGFR | FRET | 10 µM | 17% |
| C=C(Cl)C(=O)Nc1cc(Nc2nc(N3CCSCC3)c3sccc3n2)c(OC)cc1N(C)CCN(C)C | EGFR L858R/T790M | ELISA | 0.1 µM | 50.2% |
| COc1cc2ncnc(Nc3cccc(OCCn4ccnc4[N+](=O)[O-])c3)c2cc1OCCCN1CCOCC1 | EGFR | FRET | 1 µM | 30% |
| O=C(CSc1nc2nccnc2c(=O)n1CCc1ccccc1)Nc1nccs1 | EGFR L858R |  | 10 µM | 1% |
| C/C=C/C(=O)Nc1cc(Nc2nc(Nc3cnn(C)c3)c3sccc3n2)c(OC)cc1N(C)CCN(C)C | EGFR L858R/T790M | ELISA | 0.1 µM | 18.3% |
| COc1cc2nccc(Oc3ccc(NC(=O)c4c5n(n(-c6ccc(F)cc6)c4=O)CCCC5)cc3)c2cc1OC | EGFR |  | 0.1 µM | -2% |
| CCC(=O)Nc1cc(Nc2nc(N3CCc4sccc4C3)c3cccnc3n2)c(OC)cc1N1CCOCC1 | EGFR L858R/T790M | ELISA | 0.1 µM | 7.6% |
| COc1cc2ncnc(Nc3ccc(Oc4ccccc4)cc3C)c2cc1OC | EGFR T790M |  | 1 µM | 50% |
| C=C(Cl)C(=O)Nc1cc(Nc2nc(N3CCCC3)c3sccc3n2)c(OC)cc1N(C)CCN(C)C | EGFR L858R/T790M | ELISA | 0.1 µM | 12.7% |
| CNCc1ccc(-c2cc(-c3nc(-c4ccc(S(=O)(=O)C(C)C)cc4)cnc3N)on2)cc1 | EGFR |  | 0.4 µM | 0% |
| C=C(Cl)C(=O)Nc1cc(Nc2nc(N3CCc4sccc4C3)c3sccc3n2)c(OC)cc1N(C)CCN(C)C | EGFR L858R/T790M | ELISA | 0.1 µM | 90.3% |
| CC/C(=N\NC(=O)NCc1cccc(O)c1)c1ccc(O)c(C)c1O | Epidermal growth factor receptor (EGFR, Homo sapiens, UniProt P00533, del746-750) |  | 0.1 µM | -0.6% |
